What was measured:
Rattus norvegicus [1] = experiment: The compound form was tested in vivo for the inhibition of cholesterol biosynthesis in chow-fed rats at 1.0 mg/kg; not determined; type: functional
Method in brief: (§1)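 Acute in vivo cholesterol synthesis (AICS) in normal chow-fed rats. Compounds dosed in DMA/PEG solution, 1.0 mg/kg po unless stated otherwise. Synthesis measured as incorporation of [1-14C]acetate into plasma sterols.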

[2] = biological target: T1, 3-hydroxy-3-methylglutaryl-coenzyme A reductase (Rattus norvegicus) (UniProt P51639); experiment: Tested in vivo for the inhibition of cholesterol biosynthesis in chow-fed rats at 1.0 mg/kg.; type: functional, organism-based; design: dose 1 mg/kg; method in brief: as §1
T1 sequence (whole entry): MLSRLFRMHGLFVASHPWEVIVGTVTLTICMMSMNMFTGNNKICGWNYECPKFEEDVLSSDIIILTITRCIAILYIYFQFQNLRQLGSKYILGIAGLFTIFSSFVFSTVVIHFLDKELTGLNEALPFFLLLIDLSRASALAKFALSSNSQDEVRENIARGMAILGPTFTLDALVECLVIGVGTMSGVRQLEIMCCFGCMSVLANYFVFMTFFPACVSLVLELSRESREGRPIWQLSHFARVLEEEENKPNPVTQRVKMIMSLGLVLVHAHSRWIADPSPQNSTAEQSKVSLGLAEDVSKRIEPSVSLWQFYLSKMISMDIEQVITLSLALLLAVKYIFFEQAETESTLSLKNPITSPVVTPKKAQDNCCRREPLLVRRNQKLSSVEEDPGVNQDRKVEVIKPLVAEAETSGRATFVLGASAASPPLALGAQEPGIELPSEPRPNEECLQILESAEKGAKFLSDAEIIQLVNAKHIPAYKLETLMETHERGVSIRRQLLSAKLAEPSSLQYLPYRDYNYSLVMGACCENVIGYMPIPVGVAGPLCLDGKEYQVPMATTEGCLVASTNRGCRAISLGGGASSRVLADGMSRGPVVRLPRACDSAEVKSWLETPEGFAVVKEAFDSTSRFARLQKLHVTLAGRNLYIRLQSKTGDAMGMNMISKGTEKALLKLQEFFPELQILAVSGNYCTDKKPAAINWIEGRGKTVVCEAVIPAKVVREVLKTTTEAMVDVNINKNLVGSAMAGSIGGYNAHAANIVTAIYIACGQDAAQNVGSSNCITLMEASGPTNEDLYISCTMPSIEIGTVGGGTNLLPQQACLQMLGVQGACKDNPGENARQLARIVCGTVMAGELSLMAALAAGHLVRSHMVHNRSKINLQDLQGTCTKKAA

Rattus norvegicus [3] = experiment: The compound in lactone form was tested in vivo for the inhibition of cholesterol biosynthesis in chow-fed rats at 1.0 mg/kg.; type: functional; method in brief: as §1
Rattus norvegicus [4] = experiment: The compound was tested in vivo for the inhibition of cholesterol biosynthesis in chow-fed rats.; type: functional; method in brief: as §1
Rattus norvegicus [5] = experiment: The compound was tested in vivo for the inhibition of cholesterol biosynthesis in chow-fed rats at 1.0 mg/kg; type: functional; method in brief: as §1
Canis familiaris [6] = experiment: Hypocholesterolemic activity in Cholestyramine-primed Beagle dogs at dose of 0.1 mg/kg four weeks after.; type: functional, Canis lupus familiaris
Method in brief: (§2)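 Beagle dogs pretreated with cholestyramine resin, then given resin plus inhibitor. Plasma cholesterol read after 2 and 4 weeks of drug treatment. Values are mean percent change from pretreatment values within the same group; significance versus untreated controls at p < 0.05.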

Canis familiaris [7] = experiment: Hypocholesterolemic activity in Cholestyramine-primed Beagle dogs at dose of 0.1 mg/kg two weeks after.; type: functional, Canis lupus familiaris; method in brief: as §2
Canis familiaris [8] = experiment: Hypocholesterolemic activity in Cholestyramine-primed Beagle dogs at dose of 0.3 mg/kg four weeks after.; type: functional, Canis lupus familiaris; method in brief: as §2
Canis familiaris [9] = experiment: Hypocholesterolemic activity in Cholestyramine-primed Beagle dogs at dose of 0.3 mg/kg two weeks after.; type: functional, Canis lupus familiaris; method in brief: as §2
Canis familiaris [10] = experiment: Hypocholesterolemic activity in Cholestyramine-primed Beagle dogs at dose of 1.0 mg/kg four weeks after.; type: functional, Canis lupus familiaris; method in brief: as §2
Canis familiaris [11] = experiment: Hypocholesterolemic activity in Cholestyramine-primed Beagle dogs at dose of 1.0 mg/kg two weeks after.; type: functional, Canis lupus familiaris; method in brief: as §2
Rattus norvegicus [12] = experiment: The compound was tested in vivo for the inhibition of cholesterol biosynthesis in chow-fed rats at 1.0 mg/kg.; type: functional; method in brief: as §1

SMILES	inhibition [2]	other results
CC[C@H](C)C(=O)O[C@H]1C[C@H](O)C=C2C=C[C@H](C)[C@H](CC[C@@H](O)C[C@@H](O)CC(=O)O)[C@H]21 [PRAVASTATIN]	48%	inhibition in vivo at 1 mg/kg (Rattus norvegicus [1]): 48%
O=C(O)C[C@H](O)C[C@H](O)/C=C/c1c(C(F)(F)F)nn(-c2ccccn2)c1-c1ccc(F)cc1	81%	–
O=C1C[C@H](O)C[C@@H](/C=C/c2c(C(F)(F)F)nn(-c3ccccn3)c2-c2ccc(F)cc2)O1	60%	–
CC(C)c1nn(-c2ccccc2)c(-c2ccc(F)cc2)c1CCC(O)C[C@@H](O)CC(=O)O (some centres undefined)	72%	–
CC(C)c1nn(-c2ccccn2)c(-c2ccc(F)cc2)c1CCC(O)C[C@@H](O)CC(=O)O (some centres undefined)	68%	–
CC(C)c1nn(-c2ccccn2)c(-c2ccc(F)cc2)c1/C=C/[C@@H]1C[C@@H](O)CC(=O)O1 (stereo in doubt; 20a) [listing 1 of 2 here]	93%	–
CC(C)c1nn(-c2ccccn2)c(-c2ccc(F)cc2)c1/C=C/[C@@H](O)C[C@@H](O)CC(=O)O	98%	inhibition in vivo at 1 mg/kg (Rattus norvegicus [3]): 85%
CC(C)c1nn(-c2cnccn2)c(-c2ccc(F)cc2)c1/C=C/[C@@H](O)C[C@@H](O)CC(=O)[O-].[Na+]	75%	Inhibition (Rattus norvegicus [4]): 91%
CC(C)c1nn(-c2cnccn2)c(-c2ccc(F)cc2)c1/C=C/[C@@H]1C[C@@H](O)CC(=O)O1 (stereo in doubt; 20b)	92%	–
CC(C)c1nn(-c2cnccn2)c(-c2ccc(F)cc2)c1/C=C/[C@@H]1C[C@@H](O)CC(=O)O1 (stereo in doubt; 10b)	80%	–
CC(C)c1nn(-c2ccccc2)c(-c2ccc(F)cc2)c1/C=C/[C@@H](O)C[C@@H](O)CC(=O)O	94%	–
CC(C)c1nn(-c2ccccn2)c(-c2ccc(F)cc2)c1/C=C/[C@@H]1C[C@@H](O)CC(=O)O1 (stereo in doubt; 10a)	83%	–
CC(C)c1nn(-c2ccccc2)c(-c2ccc(F)cc2)c1CCC1C[C@@H](O)CC(=O)O1 (some centres undefined)	–	inhibition in vivo at 1 mg/kg (Rattus norvegicus [5]): 54%
CC(C)c1nn(-c2ccccn2)c(-c2ccc(F)cc2)c1/C=C/[C@@H]1C[C@@H](O)CC(=O)O1 (stereo in doubt; 20a) [listing 2 of 2 here]	–	Change (Canis familiaris [6]): -16%; Change (Canis familiaris [7]): -20%; Change (Canis familiaris [8]): -32%; Change (Canis familiaris [9]): -31%; Change (Canis familiaris [10]): -50%; Change (Canis familiaris [11]): -44%
CC(C)c1nn(-c2ccc3ccccc3n2)c(-c2ccc(F)cc2)c1/C=C/[C@@H](O)C[C@@H](O)CC(=O)O	69%	–
CC(C)c1nn(-c2nc3ccccc3s2)c(-c2ccc(F)cc2)c1/C=C/[C@@H]1C[C@@H](O)CC(=O)O1	30%	–
CC(C)c1nn(-c2ccccn2)c(-c2ccc(F)cc2)c1CCC1C[C@@H](O)CC(=O)O1 (some centres undefined)	58%	–
CC(C)c1nn(-c2nc3ccccc3s2)c(-c2ccc(F)cc2)c1/C=C/[C@@H](O)C[C@@H](O)CC(=O)O	51%	–
CC[C@H](C)C(=O)O[C@H]1C[C@@H](C)C=C2C=C[C@H](C)[C@H](CC[C@@H]3C[C@@H](O)CC(=O)O3)[C@H]21 [LOVASTATIN]	–	Change (Canis familiaris [6]): -1%; Change (Canis familiaris [7]): -7%; Change (Canis familiaris [8]): -2%; Change (Canis familiaris [9]): -10%; Change (Canis familiaris [10]): -17%; Change (Canis familiaris [11]): -25%; inhibition in vivo at 1 mg/kg (Rattus norvegicus [12]): 64%
CC(C)c1nn(-c2ccc3ccccc3n2)c(-c2ccc(F)cc2)c1/C=C/[C@@H]1C[C@@H](O)CC(=O)O1	75%	–
